Only some compounds are listed: those with a hit (about 3.5% of all), similar ones and a draw of the others.
RGS4 act: RGS4 potentiation or activation. HEK293 M3R/inducible RGS4, carbachol calcium flux Fluo4; hits give low values. B-score at 10 µM. 310,000 compounds, 0.92% hits. AID 463111;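 active = B-score of the integrated calcium signal more than 4 SD below the library mean, with starting fluorescence not abnormally high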;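 also: negative B-score means reduced calcium response which marks RGS4 activation or potentiation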
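System – HEK293 FlpIn-TREx cells, stable M3R, doxycycline-inducible RGS4 · Reagent – ECmax carbachol challenge · Times – compound preincubation 20 min at room temperature before agonist · Technique – Fluo4 fluorescence kinetic imaging of calcium · Measure – B score of integrated Fluo4 ratio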
MrgX1 agonist: activates human MrgX1 receptor signaling; Q96LB2; MrgX1-HEK293 cells, Fluo-4 calcium fluorescence, agonist mode; hits give high values; B-score at 10 µM; 310,000 compounds, 0.44% hits;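 active = calcium response B-score plate-corrected fluorescence ratio at least 3 library SD, with starting fluorescence B-score inside 5 SD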
Target sequence (Q96LB2 whole entry, looked up): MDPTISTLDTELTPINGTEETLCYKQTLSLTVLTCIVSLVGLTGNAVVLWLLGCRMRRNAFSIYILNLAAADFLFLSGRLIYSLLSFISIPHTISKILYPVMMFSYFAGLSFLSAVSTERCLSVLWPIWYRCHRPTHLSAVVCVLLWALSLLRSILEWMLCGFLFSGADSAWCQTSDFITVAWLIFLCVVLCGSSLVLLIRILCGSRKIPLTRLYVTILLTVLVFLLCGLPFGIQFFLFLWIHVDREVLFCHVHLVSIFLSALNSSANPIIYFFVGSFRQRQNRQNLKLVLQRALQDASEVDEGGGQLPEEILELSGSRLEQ
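Assay system: stable human MrgX1 HEK293 cell line. Quantity: 15,000 cells per well. Schedule: cells plated overnight, dye loaded 0.5 h 37 °C, 0.5 h room temperature. Detection: Fluo-4 NW calcium-flux fluorescence, kinetic read. Read-out basis: peak-minus-minimum fluorescence over baseline, converted to B scores. Control set: positive and negative control wells on each plate.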
RGS4 inh: inhibitors of human RGS4; P49798; HEK293 M3R/RGS4 inducible, Fluo-4 calcium flux; hits give high values; triggered by carbachol at its EC20; B-score at 10 µM; 310,000 compounds, 0.45% hits; AID 463165;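 active = B-score, a plate-corrected calcium signal, over three deviations above library mean, with baseline fluorescence within five deviations of library mean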;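 also: RGS4 expression induced by doxycycline in cells with stable M3 receptor; B-score is computed from the integrated fluorescence ratio over baseline after carbachol; higher B-score means a larger calcium signal and so more RGS4 inhibition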
Target sequence (P49798 whole entry, looked up): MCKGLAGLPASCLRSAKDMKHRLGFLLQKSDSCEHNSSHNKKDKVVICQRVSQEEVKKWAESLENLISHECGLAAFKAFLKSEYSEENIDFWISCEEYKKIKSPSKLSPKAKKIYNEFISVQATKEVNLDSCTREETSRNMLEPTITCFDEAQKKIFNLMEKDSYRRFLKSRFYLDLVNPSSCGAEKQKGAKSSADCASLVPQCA
MrgX1 allo act: human MrgX1 positive allosteric modulation, primary screen | AID 588675 | 310,000 compounds, 0.63% hits | Q96LB2 | MrgX1-HEK293, Fluo-4 calcium flux, FDSS; hits give high values | B-score at 10 µM;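 active = plate-corrected calcium response at least 3 library SD above typical, normal starting fluorescence, not activating the receptor alone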;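 also: compound read alongside a low EC10 to EC30 dose of BAM8-22 agonist; peak minus trough fluorescence over baseline measured at the second addition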
MrgX1 antagonist: antagonists of human MrgX1 receptor. Q96LB2. 310,000 compounds, 1.3% hits. MRGX1-HEK293 calcium flux, Fluo-4, BAM8-22 antagonism; hits give low values. B-score at 10 µM;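 active = calcium-response B-score plate-corrected more than 3 library SD below zero, starting fluorescence within 5 deviations, no agonist response on first addition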;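 also: peak minus trough fluorescence over baseline after final BAM8-22 challenge near maximal dose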
Numbers stand for hits; i = inactive; nt = no result given.

SMILES | RGS4 act | MrgX1 agonist | RGS4 inh | MrgX1 allo act | MrgX1 antagonist
O=[N+]([O-])c1ccc(OCC(O)CNC2CCCC2)cc1 (configuration not stated) | i | 28 | i | i | i
Cc1cccn2c(=O)c3cc(C(=O)NCc4ccco4)c(=N)n(CCc4ccccc4)c3nc12 | nt | i | nt | i | i
COc1cc(/C=N/NC(=O)c2ccc(N)cc2)ccc1OC(=O)c1cccc(C)c1 | -8.52 | i | i | i | -5.57
CCOc1ccc(CCNC(=O)COC(=O)c2ccc(OC(C)C)cc2)cc1OCC | i | i | i | i | -4.8
O=C1COc2ccc(N3C(=O)C=CC3=O)cc2N1 | i | i | 5 | i | i
COc1ccc(CN2CCCC(C(=O)c3ccc(SC)cc3)C2)cc1Cn1cccn1 (configuration not stated) | i | i | i | i | i
COC(=O)c1cccc(-c2ccc(/C=N/N3C(=O)C4C5C=CC(C6CC56)C4C3=O)o2)c1 (configuration not stated) | -9.9 | i | i | i | i
COc1cccc(C(=O)N2CCN(Cc3nc(CC4CC4)no3)CC2)c1 | i | i | i | i | i
CC1CCN(c2cc(N)c(Cl)cc2[N+](=O)[O-])CC1 | i | i | i | 7.3 | i
CC(C)(C)c1cc(CCC(=O)NN)cc(C(C)(C)C)c1O | i | i | i | i | i
CCOC(=O)C1(Cc2cccc(OC)c2)CCCN(C(=O)CCN2CCCO2)C1 (configuration not stated) | i | i | i | i | i
c1ccc(CNc2ncnc3sc4c(c23)CCC4)nc1 | i | i | i | i | i
COc1ccc(CC(=O)NNC(=O)COc2ccc(C)cc2)cc1S(=O)(=O)N1CCOCC1 | i | i | i | i | i
O=C(COC(=O)c1ccccc1NS(=O)(=O)c1cc([N+](=O)[O-])ccc1Cl)c1ccccc1 | i | 32 | i | i | i
CC(=O)Nc1ccc(SCC(=O)OCC(=O)NC(=O)NCCC(C)C)cc1 | i | i | i | i | -7.3
COc1cc(SC)ccc1C(=O)N(Cc1ccccc1)c1ccccn1 | i | i | i | i | i
CCN(CC)c1ccc(S(=O)(=O)N2CCOCC2)cc1NC(=O)COC(=O)/C=C/c1ccc(C)o1 | -9.6 | i | i | i | i
O=[N+]([O-])c1ccc(N/N=C2\CC3CC=CC23)cc1 (configuration not stated) | i | i | i | 8.1 | i
CCOC(=O)c1c(NC(=O)COC(=O)CC(NC(C)=O)c2ccccc2)sc(C(=O)NC)c1C (configuration not stated) | i | i | i | i | -4.78
O=C(c1ccc(CS(=O)Cc2ccc(Cl)cc2)o1)N1CCN(c2ccccc2F)CC1 (configuration not stated) | i | i | i | i | i
CCOCCCNC(=S)Nc1ccc2nc(N3CCOCC3)cc(C)c2c1 | i | i | i | i | i
CCN(CC)c1ccc(C=C2C(=O)OC(c3ccccc3)OC2=O)cc1 (configuration not stated) | i | 27 | i | i | i
O=[N+]([O-])c1cc(CN2CCC(O)CC2)ccc1Cl | i | i | i | i | i
Cc1c(C)c2c(OCC(=O)O)cc3c(c2oc1=O)CCC(C)(C)O3 | i | i | i | i | i
N#Cc1c(-c2ccccc2)cc(-c2ccc(O)cc2)nc1N | i | i | i | i | i
SMILES | RGS4 act | MrgX1 agonist | RGS4 inh | MrgX1 allo act | MrgX1 antagonist
O=C(NCc1ccccc1)C(c1ccncc1)N(C(=O)c1csnn1)c1cccc(F)c1 (configuration not stated) | i | i | i | i | i
COc1ccc(C(=O)NNC(=S)NC(=O)c2cccnc2)cc1 | i | i | i | i | i
CC(C)CCNC(=O)C1CC2Cn3c(nc4cc(Cl)c(Cl)cc43)C2N1C (configuration not stated) | i | i | i | i | i
CC(=O)OC(C(=O)NC1CCCCC1)c1ccc(Cl)c(Cl)c1 (configuration not stated) | i | i | i | i | i
Cc1ccccc1N(CC(=O)N1CCOCC1)S(C)(=O)=O | i | i | i | i | i
COc1ccc(CCNC(=O)CCc2ccc(S(=O)(=O)NC(C)C)cc2)cc1 | i | i | i | i | -5.7
C/C(=N\NC(=O)c1cccc(S(=O)(=O)N2CCOCC2)c1)c1ccc(C#N)cc1 | i | i | i | i | i
C#CCOCCOCCOCCNc1nc(N2CCN(C(=O)CCCCCCCCCCNC(=O)[C@H](CCCCN)n3cc(CCCC(=O)O)nn3)CC2)nc(N2CCN(C(=O)CCCCCCCCCCNC(=O)[C@H](CCCN=C(N)N)n3cc(C[C@@H](C)CC)nn3)CC2)n1 | nt | 40 | nt | i | i
CCOC(=O)CSc1nc(Nc2ccc3c(c2)OCO3)c2ccccc2n1 | i | i | i | i | i
Cn1c(=O)oc2cc(S(=O)(=O)NCCC(=O)N3CCN(c4ccccc4F)CC3)ccc21 | i | i | i | i | i
CCCNC(=O)OC[C@H]1O[C@H](CCO/N=C(\C)CCN2CCc3nc(-c4ccccc4)c(-c4ccccc4)cc3C2)C=C[C@@H]1Oc1ccc(OC)cc1 | -8.1 | i | i | i | i
Cc1cc(C)c(-c2csc(NC(=O)c3cc([N+](=O)[O-])ccc3N3CCOCC3)n2)c(C)c1 | -7.9 | i | i | i | i
CC(=O)c1ccc(NC(=S)NC(NC(=O)c2ccco2)C(Cl)(Cl)Cl)cc1 (configuration not stated) | i | i | i | 7.6 | i
C=CCn1c(COc2cc(C)ccc2C(C)C)nnc1SCC(=O)c1c(N)n(C)c(=O)n(C)c1=O | i | i | i | i | -4.7
Nc1c(S(=O)(=O)c2cccc(Cl)c2)c2nc3ccccc3nc2n1/N=C/c1ccc(O)c(O)c1 | i | i | 16 | i | i
COc1ccc(/C=C2\COc3ccccc3C2=O)cc1OC | i | i | i | i | i
CC(=O)/C(=N\Nc1ccccc1)Sc1cccc2cccnc12 | i | i | i | i | -4.74
Cc1ccc(C)c(N2CCN(C(=O)c3ccc(CS(=O)Cc4ccc(Cl)cc4)o3)CC2)c1 (configuration not stated) | -8.5 | i | i | i | i
CC(=O)c1sc(NC(=O)CN2C(=O)C3CC=CCC3C2=O)nc1-c1ccccc1 (configuration not stated) | i | i | i | i | i
COc1cc(NC(=O)N[C@@H](Cc2c[nH]c3ccccc23)C(=O)O)c(C(=O)O)cc1OC | i | i | i | i | i
CCN(CC(=O)Nc1ccc2c(c1)OCCO2)C(=O)/C=C/c1cccc(Br)c1 | i | i | i | i | i
CC[C@H](C)Cc1cn([C@@H](CCCCNC(=O)OC(C)(C)C)C(=O)NCCCCCCCCCCC(=O)N2CCN(C(=O)OC(C)(C)C)CC2)nn1 | nt | i | nt | i | -7.1
Cc1ccc(S(=O)(=O)N(C)C)cc1NC(=O)COC(=O)C1CCN(S(=O)(=O)c2cccs2)CC1 | i | i | i | i | i
Clc1ccccc1C1Nc2cccc3cccc(c23)N1 | i | i | i | i | i
CN(C)S(=O)(=O)N(CC(=O)Nc1ccc2ccccc2c1)c1ccccc1 | i | i | i | i | i
Cc1cccc(-n2c(C)cc(/C=N/n3cnnc3)c2C)c1 | -7.3 | i | i | i | i
O=C(CCN1CCCCCC1)c1ccccc1 | nt | 31 | nt | i | i
CCN(CC)c1ccc(C=C2C(=O)OC3(CCCCC3)OC2=O)cc1 | i | 33 | i | i | i
CC(C)NC(=O)CN(C(=O)CCC(=O)Nc1nccs1)c1ccc2c(c1)OCO2 | i | i | i | i | i
CCOC(=O)[C@@H]1[C@H]2COc3cc(OC)ccc3[C@@H]2N2C(=O)N(c3ccc(OC)cc3)C(=O)[C@]12C | i | i | i | i | i

Source: PubChem BioAssay (Johns Hopkins Ion Channel Center)
